Test results: ChEMBL document CHEMBL1821568, “Conjugates of 3α-methoxyserrat-14-en-21β-ol (PJ-1) and 3β-methoxyserrat-14-en-21β-ol (PJ-2) as cancer chemopreventive agents” (Eur J Med Chem, 2011)
pIC50: −log10 of the molar value.

Assays:
[1] = tested on: Raji; assay: Inhibition of TPA-induced EBV-early antigen activation in human Raji cells assessed as EA activation at 100 molar ratio after 48 hrs relative to control; type: cell-based; conditions: human gammaherpesvirus 4
Method in brief: (§1)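 Raji cells (non-producer sub-line, spontaneous EA under 0.1%) at 1×10^6/mL, incubated 37 °C for 48 h with n-butyric acid (4 mmol), TPA (32 pmol in DMSO) and compound in DMSO. Dose expressed as mol ratio to TPA (1000, 500, 100, 10). EA-positive cells were detected by indirect immunofluorescence with NPC patient serum, at least 500 cells counted. Assays were run in triplicate. Results are relative to butyrate+TPA control (100%). IC50 given in nM.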

[2] = Inhibition of TPA-induced EBV-early antigen activation in human Raji cells assessed as EA activation after 48 hrs; type: cell-based, human gammaherpesvirus 4; method in brief: as §1
[3] = tested on: Raji; assay: Inhibition of TPA-induced EBV-early antigen activation in human Raji cells assessed as EA activation at 1000 molar ratio after 48 hrs relative to control; type: cell-based; parameters: scale not given: the % may be the effect or the level left; conditions: human gammaherpesvirus 4; method in brief: as §1
[4] = tested on: Raji; assay: Inhibition of TPA-induced EBV-early antigen activation in human Raji cells assessed as EA activation at 500 molar ratio after 48 hrs relative to control; type: cell-based; parameters: scale not given: the % may be the effect or the level left; conditions: human gammaherpesvirus 4; method in brief: as §1
[5] = Cytotoxicity against human Raji cells carrying EBV genome assessed as cell viability at 1000 molar ratio by trypan blue staining method; type: cell-based; conditions: read-out: Activity
Method in brief: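 Raji cells (EBV genome-carrying, in RPMI-1640 with 10% FBS) at 1×10^6/mL, incubated 48 h at 37 °C with n-butyric acid (4 mmol), TPA (32 pmol) and test compound in DMSO. Viability scored by Trypan Blue staining. Molar ratio means mol of compound per mol of TPA (32 pmol).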

[6] = tested on: Raji; assay: Inhibition of TPA-induced EBV-early antigen activation in human Raji cells assessed as EA activation at 10 molar ratio after 48 hrs relative to control; type: cell-based; parameters: scale not given: the % may be the effect or the level left; conditions: human gammaherpesvirus 4; method in brief: as §1
[7] = tested on: Mus musculus; assay: Inhibition of DMBA-induced and TPA-promoted carcinogenesis in ICR mouse assessed as reduction of mouse bearing papillomas at 85 nmol administered 1 hr before TPA treatment measured after 10 to 15 weeks; type: functional
Method in brief: (§2)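 Female SPF ICR mice, 6 weeks old, 15 per group, backs shaved. Initiation was one topical dose of DMBA (390 nmol) in acetone 0.1 mL. Promotion was TPA (1.7 nmol) twice weekly, with compound given topically at 85 nmol. Papilloma incidence and papillomas per mouse were followed to week 20, and tumor length and width were recorded. Significance was set at P<0.05 versus the DMBA/TPA control.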

[8] = species on record: Mus musculus; assay: Toxicity in ICR mouse assessed as change in body weight at 85 nmol; type: organism-based; conditions: in vivo
[9] = species on record: Mus musculus; assay: Toxicity in ICR mouse assessed as lesional damage at 85 nmol; type: organism-based; conditions: in vivo
[10] = species on record: Mus musculus; assay: Toxicity in ICR mouse assessed as erosion at 85 nmol; type: organism-based; conditions: in vivo
[11] = tested on: Mus musculus; assay: Inhibition of DMBA-induced and TPA-promoted carcinogenesis in ICR mouse assessed as reduction of mouse bearing papillomas length at 85 nmol administered 1 hr before TPA treatment measured after 20 weeks; type: functional; method in brief: as §2
[12] = species on record: Mus musculus; assay: Toxicity in ICR mouse assessed as ulcer at 85 nmol; type: organism-based; conditions: in vivo
[13] = tested on: Mus musculus; assay: Toxicity in ICR mouse assessed as edema at 85 nmol; type: organism-based; conditions: in vivo
[14] = tested on: Mus musculus; assay: Inhibition of DMBA-induced and TPA-promoted carcinogenesis in ICR mouse assessed as reduction of mouse bearing papillomas at 85 nmol administered 1 hr before TPA treatment measured after 20 weeks; type: functional; method in brief: as §2
[15] = tested on: Mus musculus; assay: Inhibition of DMBA-induced and TPA-promoted carcinogenesis in ICR mouse assessed as reduction of mouse bearing papillomas width at 85 nmol administered 1 hr before TPA treatment measured after 20 weeks; type: functional; method in brief: as §2

Row | pIC50 [2] | Structure (SMILES) | EA activation relative to control [1] [%] | Activity [3] [%] | Activity [4] [%] | viability at 1000 molar ratio [5] [%] | Activity [6] [%] | inhibition (INH) [7] [%] | Activity [8] | Activity [9] | Activity [10] | Activity [11] [mm] | Activity [12] | Activity [13] | inhibition (INH) [14] [%] | Activity [15] [mm]
1 | 6.35 | CO[C@H]1CC[C@@]2(C)[C@@H](CC[C@@]3(C)CC4=CC[C@H]5C(C)(C)[C@H](OC(=O)CN)CC[C@]5(C)[C@H]4CC[C@@H]32)C1(C)C | 80.3 | 12 | 42.5 | 60 | 100 |  |  |  |  |  |  |  |  | 
2 | 6.31 | CO[C@H]1CC[C@@]2(C)[C@@H](CC[C@@]3(C)CC4=CC[C@H]5C(C)(C)[C@H](OC(=O)CCC(=O)Oc6ccc(-c7coc8cc(O)ccc8c7=O)cc6)CC[C@]5(C)[C@H]4CC[C@@H]32)C1(C)C | 82.6 | 15 | 49.4 | 60 | 100 |  |  |  |  |  |  |  |  | 
3 | 6.33 | CO[C@H]1CC[C@@]2(C)[C@@H](CC[C@@]3(C)CC4=CC[C@H]5C(C)(C)[C@H](OC(=O)CCC(=O)Oc6ccc([C@@H]7CC(=O)c8c(O)cc(O)cc8O7)cc6)CC[C@]5(C)[C@H]4CC[C@@H]32)C1(C)C | 80 | 14 | 47.3 | 60 | 100 |  |  |  |  |  |  |  |  | 
4 | 6.64 | CO[C@@H]1CC[C@@]2(C)[C@@H](CC[C@@]3(C)C[C@]45CC[C@@H]6C(C)(C)[C@H](OC(=O)CC(C)(C)C(=O)O)CC[C@@]6(C)[C@@]4(CC[C@@H]32)O5)C1(C)C | 68.4 | 0 | 26.6 | 60 | 89.6 | 26.6 | Non-toxic | Non-toxic | Non-toxic | 18 | Non-toxic | Non-toxic | 93.3 | 17
5 | 6.54 | CO[C@H]1CC[C@@]2(C)[C@@H](CC[C@@]3(C)CC4=CC[C@H]5C(C)(C)[C@H](OC(=O)c6cc(O)c(O)c(O)c6)CC[C@]5(C)[C@H]4CC[C@@H]32)C1(C)C | 71.3 | 2.2 | 36.5 | 60 | 91.5 | 20 | Non-toxic | Non-toxic | Non-toxic | 18 | Non-toxic | Non-toxic | 86.6 | 15
6 | 6.34 | CO[C@H]1CC[C@@]2(C)[C@@H](CC[C@@]3(C)CC4=CC[C@H]5C(C)(C)[C@H](OC(=O)CCC(=O)Oc6ccc(-c7coc8cc(O)cc(O)c8c7=O)cc6)CC[C@]5(C)[C@H]4CC[C@@H]32)C1(C)C | 79.6 | 12 | 45.2 | 60 | 100 |  |  |  |  |  |  |  |  | 
7 | 6.43 | COc1c(O)cc(C(=O)O[C@@H]2CC[C@]3(C)[C@H]4CC[C@H]5[C@@](C)(CC[C@H]6C(C)(C)[C@@H](OC)CC[C@@]65C)CC4=CC[C@H]3C2(C)C)cc1O | 72.5 | 4.7 | 37.8 | 60 | 93.4 |  |  |  |  |  |  |  |  | 
8 | 6.34 | CO[C@H]1CC[C@@]2(C)[C@@H](CC[C@@]3(C)CC4=CC[C@H]5C(C)(C)[C@H](OC(=O)CN6CCCCC6)CC[C@]5(C)[C@H]4CC[C@@H]32)C1(C)C | 82 | 13.5 | 46.3 | 60 | 100 |  |  |  |  |  |  |  |  | 
9 | 6.55 | CO[C@@H]1CC[C@@]2(C)[C@@H](CC[C@@]3(C)CC4=CC[C@H]5C(C)(C)[C@H](OC(=O)CCC(=O)O)CC[C@]5(C)[C@H]4CC[C@@H]32)C1(C)C | 68.3 | 0 | 32.4 | 60 | 92.4 |  |  |  |  |  |  |  |  | 
10 | 6.61 | CO[C@H]1CC[C@@]2(C)[C@@H](CC[C@@]3(C)CC4=CC[C@H]5C(C)(C)[C@H](OC(=O)CC(C)(C)C(=O)O)CC[C@]5(C)[C@H]4CC[C@@H]32)C1(C)C | 67 | 0 | 28.5 | 60 | 90.3 |  |  |  |  |  |  |  |  | 
11 | 6.34 | CO[C@@H]1CC[C@@]2(C)[C@@H](CC[C@@]3(C)CC4=CC[C@H]5C(C)(C)[C@H](OC(=O)CCC(=O)Oc6ccc(-c7coc8cc(O)cc(O)c8c7=O)cc6)CC[C@]5(C)[C@H]4CC[C@@H]32)C1(C)C | 81 | 12.2 | 45.9 | 60 | 100 |  |  |  |  |  |  |  |  | 
12 | 6.35 | CC1(C)CC[C@]2(C(=O)O)CC[C@]3(C)C(=CC[C@@H]4[C@@]5(C)CC[C@H](O)C(C)(C)[C@@H]5CC[C@]43C)[C@@H]2C1 [OLEANOLIC_ACID] | 80 | 12.7 | 30 |  | 100 |  |  |  |  |  |  |  |  | 
13 | 6.55 | CO[C@H]1CC[C@@]2(C)[C@@H](CC[C@@]3(C)CC4=CC[C@H]5C(C)(C)[C@H](OC(=O)CCC(=O)O)CC[C@]5(C)[C@H]4CC[C@@H]32)C1(C)C | 69.5 | 0 | 33.6 | 60 | 93.8 |  |  |  |  |  |  |  |  | 
14 | 6.33 | CO[C@@H]1CC[C@@]2(C)[C@@H](CC[C@@]3(C)CC4=CC[C@H]5C(C)(C)[C@H](OC(=O)CCC(=O)Oc6ccc([C@@H]7CC(=O)c8c(O)cc(O)cc8O7)cc6)CC[C@]5(C)[C@H]4CC[C@@H]32)C1(C)C | 81 | 14.3 | 48.7 | 60 | 100 |  |  |  |  |  |  |  |  | 
15 | 6.60 | CO[C@@H]1CC[C@@]2(C)[C@@H](CC[C@@]3(C)CC4=CC[C@H]5C(C)(C)[C@H](OC(=O)CC(C)(C)C(=O)O)CC[C@]5(C)[C@H]4CC[C@@H]32)C1(C)C | 67.5 | 0 | 29.7 | 60 | 91.5 | 13.3 | Non-toxic | Non-toxic | Non-toxic | 16 | Non-toxic | Non-toxic | 80 | 14
16 | 6.30 | CO[C@@H]1CC[C@@]2(C)[C@@H](CC[C@@]3(C)CC4=CC[C@H]5C(C)(C)[C@H](OC(=O)CCC(=O)Oc6ccc(-c7coc8cc(O)ccc8c7=O)cc6)CC[C@]5(C)[C@H]4CC[C@@H]32)C1(C)C | 83.4 | 15.8 | 50.3 | 60 | 100 |  |  |  |  |  |  |  |  | 
